Legend:
[1] = target: Cannabinoid receptor 1 (Homo sapiens, UniProt P21554); test: Antagonist activity at human CB1 receptor expressed in CHOK1 cells by luciferase assay; format: functional, cell-based, CHO-K1
[2] = target: Cannabinoid receptor 1 (Rattus norvegicus, UniProt P20272); test: Displacement of [3H]CP-55940 from CB1 receptor in Sprague-Dawley rat cerebella membrane
In short: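 Male Sprague–Dawley rat (200–300 g) cerebellar membranes incubated with 3 nM [3H]CP55,940 and varied ligand concentrations in TME buffer with 0.5% fatty-acid-free BSA, 1 h at 30 °C. Filtered over PEI-soaked GF/B filters, washed five times with ice-cold buffer containing 0.1% BSA, then counted by liquid scintillation. IC50 from single determinations.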

[3] = target: Cannabinoid receptor 2 (Homo sapiens, UniProt P34972); test: Displacement of [3H]WIN-55212-2 from human CB2 receptor expressed in CHOK1 cells; format: cell-based, CHO-K1
In short: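 Membranes were from CHO K-1 cells transfected with human CB2. They were incubated with 3 nM [3H]WIN55,212-2 and varied ligand concentrations in TME/0.5% fatty-acid-free BSA, 1 h at 30 °C. Bound ligand was separated on 0.1% PEI-soaked GF/B filters, washed five times with ice-cold 0.1% BSA buffer, and counted by scintillation. IC50 from single determinations.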

Cannabinoid receptor 1 (Homo sapiens, UniProt P21554), sequence (P21554 whole entry): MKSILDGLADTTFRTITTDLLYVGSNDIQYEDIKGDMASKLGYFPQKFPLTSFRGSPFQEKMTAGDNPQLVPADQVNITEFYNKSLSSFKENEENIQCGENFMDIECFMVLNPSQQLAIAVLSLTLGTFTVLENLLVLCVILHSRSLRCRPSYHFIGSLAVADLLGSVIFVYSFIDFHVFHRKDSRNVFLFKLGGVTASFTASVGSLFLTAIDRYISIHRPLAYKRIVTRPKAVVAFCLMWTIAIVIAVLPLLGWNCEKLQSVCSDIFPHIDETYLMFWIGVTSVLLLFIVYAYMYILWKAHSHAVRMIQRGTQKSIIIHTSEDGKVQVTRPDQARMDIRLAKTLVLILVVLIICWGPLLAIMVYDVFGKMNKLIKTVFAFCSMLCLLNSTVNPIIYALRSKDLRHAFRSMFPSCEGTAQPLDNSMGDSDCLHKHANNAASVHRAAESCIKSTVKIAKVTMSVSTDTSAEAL
Cannabinoid receptor 2, sequence (P34972 whole entry): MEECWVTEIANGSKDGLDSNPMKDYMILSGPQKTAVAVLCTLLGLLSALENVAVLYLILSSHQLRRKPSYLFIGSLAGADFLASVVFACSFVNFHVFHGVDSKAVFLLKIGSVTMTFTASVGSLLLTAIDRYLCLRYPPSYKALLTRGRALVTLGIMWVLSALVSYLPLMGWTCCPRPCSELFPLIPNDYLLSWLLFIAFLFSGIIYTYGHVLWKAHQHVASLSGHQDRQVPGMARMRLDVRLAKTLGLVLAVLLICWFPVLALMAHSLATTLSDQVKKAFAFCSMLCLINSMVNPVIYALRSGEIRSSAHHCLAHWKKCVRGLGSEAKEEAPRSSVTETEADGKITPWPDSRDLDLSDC
Cannabinoid receptor 1 (Rattus norvegicus, UniProt P20272), sequence (P20272 whole entry): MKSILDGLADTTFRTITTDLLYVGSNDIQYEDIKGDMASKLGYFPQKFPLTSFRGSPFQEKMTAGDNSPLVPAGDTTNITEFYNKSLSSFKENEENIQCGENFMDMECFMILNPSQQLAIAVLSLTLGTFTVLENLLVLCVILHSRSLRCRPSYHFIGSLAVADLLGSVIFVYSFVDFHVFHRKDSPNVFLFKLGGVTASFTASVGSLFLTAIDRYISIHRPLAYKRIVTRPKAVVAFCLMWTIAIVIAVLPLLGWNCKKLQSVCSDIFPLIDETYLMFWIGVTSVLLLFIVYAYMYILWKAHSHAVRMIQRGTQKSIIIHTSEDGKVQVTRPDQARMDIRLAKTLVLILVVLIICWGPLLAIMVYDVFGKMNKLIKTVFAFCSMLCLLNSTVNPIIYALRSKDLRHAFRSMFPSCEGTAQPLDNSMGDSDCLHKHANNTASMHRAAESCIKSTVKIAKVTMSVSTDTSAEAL

Row | SMILES | IC50 [1] [nM] | IC50 [2] [nM] | IC50 [3] [nM]
1 | O=C(NCC1CCCCC1)N1CCN(C(c2ccc(Br)cc2)c2ccccc2Cl)CC1 (stereo not drawn) | 146 | 127 | > 10000
2 | CC(C)(C)NC(=O)N1CCN(C(c2ccc(Br)cc2)c2ccccc2Cl)CC1 (stereo not drawn) | 286 | 237 | 4950
3 | O=C(NC1CCCCCC1)N1CCN(C(c2ccc(Br)cc2)c2ccccc2Cl)CC1 (stereo not drawn) | 49.4 | 82.3 | > 10000
4 | O=C(NC1CCCCC1)N1CCN(C(c2ccc(Br)cc2)c2ccccc2Cl)CC1 (stereo not drawn) | 62.8 | 103 | > 10000
5 | O=C(NC1CCCCCC1)C(=O)N1CCN(C(c2ccc(Cl)cc2)c2ccccc2Cl)CC1 (stereo not drawn) | – | 229 | –
6 | O=C(NCC1CCCCC1)N1CCN(C(c2ccc(Cl)cc2)c2ccccc2C(F)(F)F)CC1 (stereo not drawn) | 798 | 526 | > 10000
7 | CC(C)(C)NC(=O)N1CCN(C(c2ccc(Cl)cc2)c2ccccc2C(F)(F)F)CC1 (stereo not drawn) | – | 2050 | –
8 | O=C(NC1CCCCC1)C(=O)N1CCN(C(c2ccc(Cl)cc2)c2ccccc2Cl)CC1 (stereo not drawn) | – | 226 | –
9 | O=C(NCC1CCCCC1)N1CCN(C(c2ccc(Cl)cc2)c2cccc(Cl)c2Cl)CC1 (stereo not drawn) | – | 2000 | –
10 | CC(C)(C)NC(=O)N1CCN(C(c2ccc(Cl)cc2)c2cccc(Cl)c2Cl)CC1 (stereo not drawn) | 316 | 783 | > 10000
11 | O=C(NC1CCCCCC1)N1CCN(C(c2ccc(Cl)cc2)c2cccc(Cl)c2Cl)CC1 (stereo not drawn) | 424 | 158 | > 10000
12 | CCCCCC(=O)N1CCN(C(c2ccc(Cl)cc2)c2ccc(Cl)cc2Cl)CC1 (stereo not drawn) | – | 257 | –
13 | O=C(NC1CCCCCC1)N1CCN(C(c2ccc(Cl)cc2)c2ccc(Cl)cc2Cl)CC1 (stereo not drawn) | 729 | 89.2 | > 10000
14 | O=C(NC1CCCCC1)N1CCN(C(c2ccc(Cl)cc2)c2cccc(Cl)c2Cl)CC1 (stereo not drawn) | 441 | 186 | > 10000
15 | O=C(NCC1CCCCC1)N1CCN(C(c2ccc(Cl)cc2)c2ccccc2Cl)CC1 (stereo not drawn) | 273 | 189 | > 10000
16 | Cc1ccccc1C(c1ccc(Cl)cc1)N1CCN(C(=O)NC2CCCCC2)CC1 (stereo not drawn) | 195 | 248 | > 10000

Row | SMILES | IC50 [1] [nM] | IC50 [2] [nM] | IC50 [3] [nM]
17 | Cc1ccccc1C(c1ccc(Cl)cc1)N1CCN(C(=O)NC2CCCCCC2)CC1 (stereo not drawn) | 163 | 151 | > 10000
18 | O=C(C1CCCCC1)N1CCN(C(c2ccc(Cl)cc2)c2ccc(Cl)cc2)CC1 | – | 1390 | –
19 | CCCCCC(=O)N1CCN(C(c2ccc(Cl)cc2)c2ccc(Cl)cc2)CC1 | – | 1150 | –
20 | O=C(NC1CCCCC1)N1CCN(C(c2ccc(Cl)cc2)c2ccccc2Cl)CC1 (stereo not drawn) | 128 | 72.8 | > 10000
21 | CC(C)(C)NC(=O)N1CCN(C(c2ccc(Cl)cc2)c2ccc(Cl)cc2Cl)CC1 (stereo not drawn) | – | 2000 | –
22 | O=C(NC1CCCCCC1)N1CCN(C(c2ccc(Cl)cc2)c2ccccc2Cl)CC1 (stereo not drawn) | 226 | 66.5 | > 10000
23 | O=C(NC1CCCCC1)N1CCN(C(c2ccc(Cl)cc2)c2ccc(Cl)cc2)CC1 | – | 914 | –
24 | Cc1ccccc1C(c1ccc(Cl)cc1)N1CCN(C(=O)NCC2CCCCC2)CC1 (stereo not drawn) | 340 | 291 | > 10000
25 | O=C(NC1CCCCC1)N1CCN(C(c2ccc(Cl)cc2)c2ccccc2C(F)(F)F)CC1 (stereo not drawn) | 186 | 163 | > 10000
26 | O=C(NC1CCCCCC1)N1CCN(C(c2ccc(Cl)cc2)c2ccccc2C(F)(F)F)CC1 (stereo not drawn) | 204 | 141 | > 10000
27 | CC(C)(C)NC(=O)N1CCN(C(c2ccc(Cl)cc2)c2ccccc2Cl)CC1 (stereo not drawn) | 443 | 122 | 4820
28 | O=C(C1CCC1)N1CCN(C(c2ccc(Cl)cc2)c2ccc(Cl)cc2)CC1 | – | 1070 | –
29 | O=C(NCC1CCCCC1)N1CCN(C(c2ccc(Cl)cc2)c2ccc(Cl)cc2Cl)CC1 (stereo not drawn) | 1040 | 262 | > 10000
30 | Cc1ccccc1C(c1ccc(Cl)cc1)N1CCN(C(=O)NC(C)(C)C)CC1 (stereo not drawn) | 334 | 680 | > 10000
31 | O=C(NC1CCCCC1)N1CCN(C(c2ccc(Cl)cc2)c2ccc(Cl)cc2Cl)CC1 (stereo not drawn) | 367 | 104 | > 10000

Reference: ChEMBL document CHEMBL1157137, “Design, synthesis and biological evaluation of piperazine analogues as CB1 cannabinoid receptor ligands” (Bioorg Med Chem, 2008)
